These results are taken from ChEMBL document CHEMBL4680114, “Optimization of Potent and Selective Ataxia Telangiectasia-Mutated Inhibitors Suitable for a Proof-of-Concept Study in Huntington's Disease Models” (J Med Chem, 2019).

A short description of data set [1]: Kinetic solubility in pH 7.4 PBS buffer by LC-UV assay. As to conditions: read-out: Kinetic_solubility. In kind it is physicochemical. In short, it runs like this:
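Compound from a 10 mM DMSO stock diluted to a nominal 200 µM in 0.1 M potassium phosphate/0.8% NaCl pH 7.4 (2% DMSO final), n=2. Shaken 2 h at room temperature, then filtered. Filtrate quantified by LC-UV against 200 µM and 10 µM DMSO standards, with MS peak confirmation.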

The nature of data set [2]: Distribution coefficient, logD of compound at pH 7.4. In kind it is physicochemical. As to conditions: octanol/water.
The nature of data set [3]: Unbound brain-to-plasma concentration ratio in C57BL/6J mouse at 3 mg/kg, iv administered as single dose by LC-MS/MS analysis. Type of data set: ADME, organism-based. The following applies: brain and plasma, read-out: K(p,uu,brain).
Data set [4] can be described thus: Ratio of AUC/dose in brain to plasma of C57BL/6J mouse at 3 mg/kg, iv administered as single dose by LC-MS/MS analysis. In kind it is ADME, organism-based. The following applies: brain and plasma, read-out: BPR. Summed up:
(§1)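 Male mice given a single iv dose of 3 mg/kg in 10:50:40 DMSO:PEG400:H2O (5 mL/kg). Plasma (cardiac puncture) and brain collected, n=3 per time point, and measured by LC-MS/MS. Non-compartmental parameters from mean concentrations, with C0 back-extrapolated; AUC by linear trapezoidal method, dose-normalised.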

Data set [5] is described as follows: Volume of distribution at steady state in C57BL/6J mouse at 3 mg/kg, iv administered as single dose by LC-MS/MS analysis. The following applies: in vivo, read-out: Vdss. Type of data set: ADME, organism-based. Summed up:
as §1

A short description of data set [6]: AUC/dose in C57BL/6J mouse plasma at 3 mg/kg, iv administered as single dose by LC-MS/MS analysis. As to conditions: in vivo. Type of data set: ADME, organism-based. Summed up: (§2)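 Male C57BL/6 mice, single intravenous dose as solution in 10:50:40 DMSO:PEG400:H2O (5 mL/kg). Plasma by cardiac puncture and brain collected at set times, n=3 per time point. LC-MS/MS quantitation with diclofenac IS. Composite non-compartmental parameters from mean concentrations; C0 back-extrapolated from first two points; kel from at least last three concentrations; AUC dose-normalized.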

The nature of data set [7]: AUC/dose in C57BL/6J mouse brain at 3 mg/kg, iv administered as single dose by LC-MS/MS analysis. In kind it is ADME, organism-based. As to conditions: in vivo. Summed up:
as §2

Structures are written as SMILES. Values after ≈ are worked out from the molar mass of the structure shown. A value given as a limit tells only on which side of the number the result lay.

For `C[C@@H]1CN(CC(=O)Nc2ccc3c(c2)Cc2cccc(-c4cc(=O)cc(N5CCOCC5)o4)c2S3)C[C@H](C)O1`, the solubility kinetic in data set [1] stood at 46 µg/mL (≈ 84 µM). Further, the logD (commonly lipophilicity at a set pH, counting ionised and neutral species) in data set [2] was determined as 4.5.

For `CCN1CC(Oc2ccc3c(c2)Cc2cccc(-c4cc(=O)cc(N5CCOCC5)o4)c2S3)C1`, in data set [1], the solubility kinetic is 89 µg/mL (≈ 187 µM).

In the case of `C[C@@H](CN1CCOCC1)Oc1ccc2c(c1)Cc1cccc(-c3cc(=O)cc(N4CCOCC4)o3)c1S2`, the solubility kinetic in data set [1] was 56 µg/mL (≈ 108 µM).

In the case of `CC(=O)N(C)c1ccc2c(c1)Cc1cccc(-c3cc(=O)cc(N4CCOCC4)o3)c1S2`, the solubility kinetic in data set [1] amounted to 77 µg/mL (≈ 172 µM).

As to `C[C@H](CN1CCOCC1)Oc1ccc2c(c1)Cc1cccc(-c3cc(=O)cc(N4CCOCC4)o3)c1S2`, the solubility kinetic in data set [1] was found to be 49 µg/mL (≈ 94.1 µM).

As for `O=c1cc(-c2cccc3c2Sc2ccc(OC4CCOCC4)cc2C3)oc(N2CCOCC2)c1`, the solubility kinetic in data set [1] is 10 µg/mL (≈ 20.9 µM).

Turning to `O=c1cc(-c2cccc3c2Sc2ccc(OCCN4CCC(F)(F)C4)cc2C3)oc(N2CCOCC2)c1`, the solubility kinetic in data set [1] was determined as 3 µg/mL (≈ 5.7 µM).

`C[C@@H](CN1CCOCC12COC2)Oc1ccc2c(c1)Cc1cccc(-c3cc(=O)cc(N4CCOCC4)o3)c1S2`: in data set [1], the solubility kinetic was determined as 29 µg/mL (≈ 51.5 µM).

For the compound `COC[C@@H](C)Oc1ccc2c(c1)Cc1cccc(-c3cc(=O)cc(N4CCOCC4)o3)c1S2`, the Kp uu in data set [3] was 0.14. Besides, the Kp in data set [4] was found to be 0.4. Also, in data set [5], the Vd stood at 1.9 L/kg. Besides, the AUC/dose in data set [6] was 1600 nM·kg·h/mg; in data set [7], 680 nM·kg·h/mg. Moreover, in data set [1], the solubility kinetic came to 22 µg/mL (≈ 47.3 µM).

As for `C[C@@H]1CN(C[C@H](C)Oc2ccc3c(c2)Cc2cccc(-c4cc(=O)cc(N5CCOCC5)o4)c2S3)C[C@H](C)O1`, in data set [1], the solubility kinetic was 27 µg/mL (≈ 49.2 µM).

Take `O=c1cc(-c2cccc3c2Sc2ccc(OCCN4CCCC45CCOC5)cc2C3)oc(N2CCOCC2)c1` (stereo not given): the solubility kinetic in data set [1] stood at 47 µg/mL (≈ 86 µM).

Consider `C[C@@H](CN1CCOC2(CC2)C1)Oc1ccc2c(c1)Cc1cccc(-c3cc(=O)cc(N4CCOCC4)o3)c1S2`, for which the solubility kinetic in data set [1] turned out to be 26 µg/mL (≈ 47.6 µM).

`O=c1cc(-c2cccc3c2Sc2ccc(OC4COC4)cc2C3)oc(N2CCOCC2)c1`: the Kp uu in data set [3] came to 0.07. Further, in data set [4], the Kp was 0.2. Further, the Vd in data set [5] was found to be 1.6 L/kg. The AUC/dose came out at 1900 nM·kg·h/mg in data set [6] and 450 nM·kg·h/mg in data set [7]. Besides, the solubility kinetic in data set [1] is 25 µg/mL (≈ 55.6 µM).

As to `CO[C@@H](C)COc1ccc2c(c1)Cc1cccc(-c3cc(=O)cc(N4CCOCC4)o3)c1S2`, the solubility kinetic in data set [1] worked out at 14 µg/mL (≈ 30.1 µM).

Turning to `C[C@@H]1CN([C@H](C)COc2ccc3c(c2)Cc2cccc(-c4cc(=O)cc(N5CCOCC5)o4)c2S3)C[C@H](C)O1`, in data set [1], the solubility kinetic amounted to 24 µg/mL (≈ 43.7 µM).

On to `C[C@H](O)COc1ccc2c(c1)Cc1cccc(-c3cc(=O)cc(N4CCOCC4)o3)c1S2`, for which the solubility kinetic in data set [1] was found to be 30 µg/mL (≈ 66.4 µM).

Consider `CC1(CNc2ccc3c(c2)Cc2cccc(-c4cc(=O)cc(N5CCOCC5)o4)c2S3)COC1`, for which, in data set [1], the solubility kinetic amounted to 14 µg/mL (≈ 29.4 µM).

As to `CN1CCN(CCOc2ccc3c(c2)Cc2cccc(-c4cc(=O)cc(N5CCOCC5)o4)c2S3)CC1`, in data set [1], the solubility kinetic is 92 µg/mL (≈ 177 µM).

For `O=c1cc(-c2cccc3c2Sc2ccc(OCC4CCOCC4)cc2C3)oc(N2CCOCC2)c1`, the solubility kinetic in data set [1] is below 2 µg/mL.

Turning to `COC[C@H]1c2cc(OC)ccc2Sc2c(-c3cc(=O)cc(N4CCOCC4)o3)cccc21`, the Kp uu in data set [3] was 0.18. For the same compound, in data set [4], the Kp is 0.4. Besides, the Vd in data set [5] was found to be 3 L/kg. Moreover, the AUC/dose in data set [6] is 960 nM·kg·h/mg; in data set [7] it was 430 nM·kg·h/mg. In data set [1], the solubility kinetic is 67 µg/mL (≈ 148 µM).

Take `O=c1cc(-c2cccc3c2Sc2ccc(O[C@@H]4CCN(CC(F)F)C4)cc2C3)oc(N2CCOCC2)c1`: the Kp uu in data set [3] was 0.05. Further, in data set [4], the Kp stood at 0.2. Besides, the Vd in data set [5] worked out at 2.6 L/kg. The AUC/dose in data set [6] turned out to be 1600 nM·kg·h/mg; in data set [7], 380 nM·kg·h/mg. Besides, the solubility kinetic in data set [1] stood at 7 µg/mL (≈ 13.3 µM).

In the case of `O=c1cc(-c2cccc3c2Sc2ccc(OCCN4CCC(F)(F)CC4)cc2C3)oc(N2CCOCC2)c1`, in data set [1], the solubility kinetic worked out at 3 µg/mL (≈ 5.55 µM).

On to `COc1ccc2c(c1)C1(CCOCC1)c1cccc(-c3cc(=O)cc(N4CCOCC4)o3)c1S2`, for which the Kp uu in data set [3] was 0.12. Moreover, the Kp in data set [4] stood at 0.5. Besides, the Vd in data set [5] worked out at 3 L/kg. Moreover, the AUC/dose in data set [6] stood at 1500 nM·kg·h/mg; in data set [7], 700 nM·kg·h/mg. Also, in data set [1], the solubility kinetic was 33 µg/mL (≈ 69.1 µM).

Take `C[C@@H](COc1ccc2c(c1)Cc1cccc(-c3cc(=O)cc(N4CCOCC4)o3)c1S2)N1CCOCC1`: in data set [1], the solubility kinetic came out at 9 µg/mL (≈ 17.3 µM).

Turning to `O=c1cc(-c2cccc3c2Sc2ccc(OCCN4CC(F)C4)cc2C3)oc(N2CCOCC2)c1`, the solubility kinetic in data set [1] is 46 µg/mL (≈ 93 µM).

Turning to `C[C@@H](CN1CCCC12COC2)Oc1ccc2c(c1)Cc1cccc(-c3cc(=O)cc(N4CCOCC4)o3)c1S2`, in data set [1], the solubility kinetic stood at 21 µg/mL (≈ 38.4 µM).

Take `C[C@@H]1CN(CCOc2ccc3c(c2)Cc2cccc(-c4cc(=O)cc(N5CCOCC5)o4)c2S3)C[C@H](C)O1`: the solubility kinetic in data set [1] stood at 42.5 µg/mL (≈ 79.5 µM).

Regarding `O=c1cc(-c2cccc3c2Sc2ccc(OC4CN(CC(F)F)C4)cc2C3)oc(N2CCOCC2)c1`, the solubility kinetic in data set [1] stood at 12 µg/mL (≈ 23.4 µM).

In the case of `CN1CC[C@@H](Oc2ccc3c(c2)Cc2cccc(-c4cc(=O)cc(N5CCOCC5)o4)c2S3)C1`, the solubility kinetic in data set [1] stood at 84 µg/mL (≈ 176 µM).

`CC(=O)Nc1ccc2c(c1)Cc1cccc(-c3cc(=O)cc(N4CCOCC4)o3)c1S2`: the solubility kinetic in data set [1] stood at 34 µg/mL (≈ 78.2 µM).

Take `CC(C)(O)C1CCN(CCOc2ccc3c(c2)Cc2cccc(-c4cc(=O)cc(N5CCOCC5)o4)c2S3)CC1`: the Kp uu in data set [3] was 0.05. Besides, the Kp in data set [4] worked out at 0.1. Besides, the Vd in data set [5] is 4.2 L/kg. Besides, the AUC/dose in data set [6] was 950 nM·kg·h/mg; in data set [7] it was 120 nM·kg·h/mg. Also, the solubility kinetic in data set [1] is 101 µg/mL (≈ 179 µM).

On to `O=C(CN1CCCC1)Nc1ccc2c(c1)Cc1cccc(-c3cc(=O)cc(N4CCOCC4)o3)c1S2`, for which the solubility kinetic in data set [1] turned out to be 81 µg/mL (≈ 161 µM).

For `C[C@H](CN1C[C@@H](C)O[C@@H](C)C1)Oc1ccc2c(c1)Cc1cccc(-c3cc(=O)cc(N4CCOCC4)o3)c1S2`, in data set [3], the Kp uu is 0.03. For the same compound, the Kp in data set [4] turned out to be 0.1. Also, the Vd in data set [5] came to 2.3 L/kg. Also, the AUC/dose in data set [6] is 1100 nM·kg·h/mg; in data set [7], 110 nM·kg·h/mg. Moreover, the solubility kinetic in data set [1] turned out to be 30 µg/mL (≈ 54.7 µM).

For the compound `O=C(Nc1ccc2c(c1)Cc1cccc(-c3cc(=O)cc(N4CCOCC4)o3)c1S2)C1CC1`, the solubility kinetic in data set [1] was determined as 5 µg/mL (≈ 10.9 µM).

`COC[C@@H]1c2cc(OC)ccc2Sc2c(-c3cc(=O)cc(N4CCOCC4)o3)cccc21`: the solubility kinetic in data set [1] turned out to be 64 µg/mL (≈ 142 µM).

With `C[C@@H](CN1C[C@H]2C[C@@H]1CO2)Oc1ccc2c(c1)Cc1cccc(-c3cc(=O)cc(N4CCOCC4)o3)c1S2`, the solubility kinetic in data set [1] was found to be 89 µg/mL (≈ 167 µM).

Regarding `C[C@H](COc1ccc2c(c1)Cc1cccc(-c3cc(=O)cc(N4CCOCC4)o3)c1S2)N1CCOCC1`, the solubility kinetic in data set [1] worked out at 13 µg/mL (≈ 25 µM).

`COc1ccc2c(c1)C(C)(C)c1cccc(-c3cc(=O)cc(N4CCOCC4)o3)c1S2`: the solubility kinetic in data set [1] was 5 µg/mL (≈ 11.5 µM).

Consider `O=c1cc(-c2cccc3c2Sc2ccc(OCCN4C[C@H]5C[C@@H]4CO5)cc2C3)oc(N2CCOCC2)c1` (relative stereo), for which the solubility kinetic in data set [1] is 82 µg/mL (≈ 158 µM).
